Assay results from ChEMBL document CHEMBL3774328, “Optimization by Molecular Fine Tuning of Dihydro-β-agarofuran Sesquiterpenoids as Reversers of P-Glycoprotein-Mediated Multidrug Resistance” (J Med Chem, 2016).

Legend:
[1] = Intrinsic cytotoxicity against mouse NIH/3T3 cells by MTT assay; type: cell-based, NIH3T3
Outline: (§1)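 Intrinsic cytotoxicity was measured by MTT in parental NIH-3T3 and MDR1-G185 cells. CC50 came from a four-parameter logistic fit. The top tested concentration was 60 μM, limited by DMSO toxicity, and growth at 60 μM is given as % of untreated control. Mean ± SD of three independent experiments in duplicate.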

[2] = target: T1, ATP-dependent translocase ABCB1 (Homo sapiens, UniProt P08183); assay: Inhibition of human MDR1 expressed in mouse NIH/3T3 cells assessed as reduction in daunomycin IC50 at 10 uM by MTT assay; type: cell-based; conditions: nih3t3, 10 µM
Outline: (§2)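 Parental NIH-3T3 and MDR1-G185 cells were grown in DMEM with 10% iFBS. They were exposed to increasing DNM or VLB (up to 500 ng/mL) with or without compound at fixed 1, 3 or 10 μM. Growth was read by MTT, and IC50 came from a four-parameter logistic fit. Reversal index = IC50 without compound / IC50 with compound in MDR1 cells. Mean ± SD of two independent experiments in triplicate.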

[3] = target: T1, ATP-dependent translocase ABCB1; assay: Potency index, ratio of vinblastine reversal index to compound reversal index for human MDR1 expressed in mouse NIH/3T3 cells at 3 uM; type: cell-based; conditions: nih/3t3, 3 µM
[4] = target: T1, ATP-dependent translocase ABCB1; assay: Inhibition of human MDR1 expressed in mouse NIH/3T3 cells assessed as reduction in daunomycin IC50 at 1 uM by MTT assay; type: cell-based; conditions: nih3t3, 1 µM
Outline: as §2, with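 “fit.” for “fit. Reversal index = IC50 without compound / IC50 with compound in MDR1 cells.”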

[5] = target: T1, ATP-dependent translocase ABCB1; assay: Inhibition of human MDR1 expressed in mouse NIH/3T3 cells assessed as reduction in vinblastine IC50 at 10 uM by MTT assay; type: cell-based; conditions: nih3t3, 10 µM; outline: as §2
[6] = target: T1, ATP-dependent translocase ABCB1; assay: Inhibition of human MDR1 expressed in mouse NIH/3T3 cells assessed as reduction in vinblastine IC50 at 3 uM by MTT assay; type: cell-based; conditions: nih3t3, 3 µM; outline: as §2
[7] = Intrinsic cytotoxicity against mouse NIH/3T3 cells assessed as cell growth at 60 uM by MTT assay; type: cell-based, NIH3T3; conditions: read-out: Activity; outline: as §1
[8] = target: T1, ATP-dependent translocase ABCB1; assay: Inhibition of human MDR1 expressed in mouse NIH/3T3 cells assessed as reduction in daunomycin IC50 at 3 uM by MTT assay; type: cell-based; conditions: nih3t3, 3 µM; outline: as §2
[9] = target: T1, ATP-dependent translocase ABCB1; assay: Inhibition of human MDR1 expressed in mouse NIH/3T3 cells assessed as inhibition of daunomycin efflux incubated for 30 mins by flow cytometry; type: cell-based, NIH3T3
Outline: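 Ki for DNM efflux. MDR1-G185 NIH-3T3 cells were incubated 30 min at 37 °C with DNM (2 μM) and varying compound concentrations, then read by flow cytometry. Fluorescence was converted to % P-gp inhibition, normalized to cells treated with 5 mM sodium orthovanadate (100%). Ki was fitted from I = (Imax × S)/(Ki + S). Mean ± SD of three independent experiments in triplicate.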

[10] = target: T1, ATP-dependent translocase ABCB1; assay: Inhibition of human MDR1 expressed in mouse NIH/3T3 cells assessed as reduction in vinblastine IC50 at 1 uM by MTT assay; type: cell-based; conditions: nih3t3, 1 µM; outline: as §2
[11] = Intrinsic cytotoxicity against mouse NIH/3T3 cells transfected with human MDR1 by MTT assay; type: ADME, cell-based, NIH3T3; outline: as §1
[12] = target: T1, ATP-dependent translocase ABCB1; assay: Potency index, ratio of daunomycin reversal index to compound reversal index for human MDR1 expressed in mouse NIH/3T3 cells at 1 uM; type: cell-based; conditions: nih/3t3, 1 µM
Outline: (§3)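 Each RI comes from the MTT dose-response of DNM or VLB (up to 500 ng/mL), with or without modulator.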

[13] = target: T1, ATP-dependent translocase ABCB1; assay: Potency index, ratio of vinblastine reversal index to compound reversal index for human MDR1 expressed in mouse NIH/3T3 cells at 1 uM; type: cell-based; conditions: nih/3t3, 1 µM; outline: as §3
[14] = Intrinsic cytotoxicity against mouse NIH/3T3 cells transfected with human MDR1 assessed as cell growth at 60 uM by MTT assay; type: ADME, cell-based, NIH3T3; conditions: read-out: Activity; outline: as §1

T1 sequence (P08183 whole entry): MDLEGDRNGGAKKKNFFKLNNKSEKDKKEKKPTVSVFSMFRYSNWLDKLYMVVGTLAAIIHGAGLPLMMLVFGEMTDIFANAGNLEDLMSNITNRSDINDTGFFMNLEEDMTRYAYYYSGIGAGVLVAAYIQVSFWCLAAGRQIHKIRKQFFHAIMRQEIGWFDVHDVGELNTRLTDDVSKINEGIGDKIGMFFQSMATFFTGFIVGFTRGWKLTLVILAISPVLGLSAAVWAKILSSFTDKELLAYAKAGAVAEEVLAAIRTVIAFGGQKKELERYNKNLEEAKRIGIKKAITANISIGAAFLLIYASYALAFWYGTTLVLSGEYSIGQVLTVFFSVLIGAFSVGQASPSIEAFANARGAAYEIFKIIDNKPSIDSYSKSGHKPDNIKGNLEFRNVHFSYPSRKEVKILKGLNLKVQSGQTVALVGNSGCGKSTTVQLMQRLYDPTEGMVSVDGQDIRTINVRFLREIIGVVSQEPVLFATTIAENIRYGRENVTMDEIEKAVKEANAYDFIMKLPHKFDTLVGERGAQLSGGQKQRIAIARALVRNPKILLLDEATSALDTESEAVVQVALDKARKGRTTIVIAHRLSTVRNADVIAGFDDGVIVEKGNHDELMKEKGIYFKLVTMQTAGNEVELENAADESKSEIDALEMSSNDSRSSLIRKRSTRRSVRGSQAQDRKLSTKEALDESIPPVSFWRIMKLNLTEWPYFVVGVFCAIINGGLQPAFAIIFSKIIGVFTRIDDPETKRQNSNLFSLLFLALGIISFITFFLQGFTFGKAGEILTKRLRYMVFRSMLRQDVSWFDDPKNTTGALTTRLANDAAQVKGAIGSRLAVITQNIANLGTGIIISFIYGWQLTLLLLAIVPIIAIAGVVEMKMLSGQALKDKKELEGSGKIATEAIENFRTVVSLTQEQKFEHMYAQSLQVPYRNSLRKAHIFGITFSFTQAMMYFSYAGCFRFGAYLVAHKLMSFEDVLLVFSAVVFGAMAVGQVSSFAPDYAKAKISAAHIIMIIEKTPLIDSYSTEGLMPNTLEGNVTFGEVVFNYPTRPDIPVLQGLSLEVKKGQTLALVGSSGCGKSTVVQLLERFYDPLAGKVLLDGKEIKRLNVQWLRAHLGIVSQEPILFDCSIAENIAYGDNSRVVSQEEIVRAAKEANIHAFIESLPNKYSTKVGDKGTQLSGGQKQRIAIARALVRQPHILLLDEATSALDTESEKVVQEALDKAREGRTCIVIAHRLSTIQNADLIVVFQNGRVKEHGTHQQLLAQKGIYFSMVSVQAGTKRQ

SMILES: CC(=O)O[C@H]1CC[C@](C)(O)[C@]23OC(C)(C)[C@H]([C@H](OC(=O)/C=C/c4ccccc4)[C@H](OC(=O)c4ccccc4)[C@]12C)[C@H]3OC(=O)c1cccnc1
- CC50 [1]: > 60 µM
- fold change (FC) [2]: 16.1
- Ratio [3]: 2
- fold change (FC) [4]: 11.8
- fold change (FC) [5]: 113.5
- fold change (FC) [6]: 56
- viability at 60 µM [7]: 67.7%
- fold change (FC) [8]: 14.7
- Ki [9]: 0.13 µM
- fold change (FC) [10]: 17.4
- CC50 [11]: 32.6 µM
- Ratio [12]: 3

SMILES: CC(=O)O[C@H]1CC[C@](C)(O)[C@]23OC(C)(C)[C@H]([C@H](OC(=O)/C=C/c4ccccc4)[C@H](OC(=O)c4ccccc4)[C@]12C)[C@H]3OC(=O)CCC(=O)N(C(=O)NC1CCCCC1)C1CCCCC1
- CC50 [1]: 56.4 µM
- fold change (FC) [2]: 24.9
- Ratio [13]: 3
- viability at 60 µM [14]: 72.8%
- fold change (FC) [4]: 15.8
- fold change (FC) [5]: 90
- fold change (FC) [6]: 36.1
- fold change (FC) [8]: 19.5
- Ki [9]: 0.19 µM
- fold change (FC) [10]: 27.4
- CC50 [11]: > 60 µM
- Ratio [12]: 3

SMILES: CC(=O)O[C@H]1CC[C@](C)(O)[C@]23OC(C)(C)[C@H]([C@H](OC(=O)/C=C/c4ccccc4)[C@H](OC(=O)c4ccccc4)[C@]12C)[C@H]3OC(=O)c1cnccn1
- CC50 [1]: > 60 µM
- fold change (FC) [2]: 9
- viability at 60 µM [14]: 86.2%
- fold change (FC) [4]: 2.3
- fold change (FC) [5]: 20.6
- fold change (FC) [6]: 8.8
- viability at 60 µM [7]: 66.3%
- fold change (FC) [8]: 4
- Ki [9]: 1.74 µM
- fold change (FC) [10]: 3.7
- CC50 [11]: > 60 µM

SMILES: COc1ccc(CCN(C)CCCC(C#N)(c2ccc(OC)c(OC)c2)C(C)C)cc1OC (configuration not stated)
- fold change (FC) [2]: 10.8
- viability at 60 µM [14]: 76.9%
- fold change (FC) [5]: 129.9
- fold change (FC) [6]: 27.8
- fold change (FC) [8]: 6.2
- fold change (FC) [10]: 8.7
- CC50 [11]: > 60 µM
